From PubChem
Statin myotox sup = suppression of simvastatin myotoxicity. C2C12 myotubes + simvastatin, ATP luminescence, 48 h; scaled: DMSO 0, geranylgeraniol control 100. rescue of ATP level, % at 7.49 µM. 0.78% of 330,000 active;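 active = mean ATP rescue above about 67%, or every replicate alone reaching that limit, limit read from the data, passing the limit was not always enough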;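 also: myotubes were challenged with 10 µM simvastatin during compound exposure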
Cneo AK release = Cryptococcus neoformans lysis via adenylate kinase release. C. neoformans lysis, adenylate kinase release luminescence, 4 h; normalised: neutral wells 0, clomiphene wells 100. lysis activity, % at 15 µM. 0.2% of 360,000 active. AID 651654;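 active = mean lysis activity across replicates of at least 80%, whatever share of replicates individually reach that level; inactive = mean lysis activity below 80%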
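read-out = cell lysis signal | test system = log-phase Cryptococcus neoformans yeast cells | input = cells at 5 × 10^6 per mL | medium = fresh YPD growth medium | signal = luminescent adenylate kinase detection reagent | timing = 4 h at 37 °C static, read 1 h later | dosing = single dose | controls = Clomiphene as positive lysis control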
SUMO Mot1 rescue = inhibitors of SUMOylation pathway: yeast Mot1-301 growth rescue | 1% of 320,000 active | S. cerevisiae Mot1-301 growth rescue, ATP luminescence, 38.5C; percent above DMSO median, 100 means doubled | growth rescue, % at 18.8 µM | AID 2716;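 active = every valid replicate shows activation above 250% relative to neutral control wells; inactive = the rest, any valid replicate at or below 250%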;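 also: OY570 slx delta 5 strain wells were the positive control but not used for scaling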
* marks the source's active call; other numbers are inactive results; . = no result given; + = active, no number. Compounds with a hit are over-represented: about 1.5% of the library has one in this group of screens.

SMILES	Statin myotox sup	Cneo AK release	SUMO Mot1 rescue
COc1c(Cl)cc(Cl)cc1C(=O)n1nc(C)cc1C	98*	3	7
O=C(CSc1nccn1-c1ncc(C(F)(F)F)cc1Cl)c1ccc(Cl)cc1	95*	1	4
Cc1ccc(S(=O)(=O)N(C)C[C@@H]2Oc3c(NS(C)(=O)=O)cccc3C(=O)N([C@H](C)CO)C[C@H]2C)cc1	0	2	.
O=C(Nc1ccccc1)N1CCCCN2[C@H](CO)[C@@H](c3ccc(-c4ccccc4)cc3)[C@@H]2C1	.	1	.
CNC[C@@H]1Oc2cc(Br)ccc2S(=O)(=O)N([C@@H](C)CO)C[C@H]1C	2	1	.
CCCN1C[C@@H](C)[C@H](OC)CN(C)C(=O)c2cc(NC(=O)c3cccc(F)c3)ccc2OC[C@H]1C	14	6	.
COc1ccc(NC(=O)NCc2ccccn2)cc1	110*	-2	333
C[C@@H]1CCCCO[C@@H](CN(C)S(=O)(=O)c2cn(C)cn2)[C@@H](C)CN([C@@H](C)CO)C(=O)c2cc(NS(=O)(=O)c3cccs3)ccc2O1	-21	49	.
COc1cc(C(=O)NCC(=O)Nc2c(C)cccc2C)ccc1OCc1ccccc1	10	-2	4
CCOC(=O)c1cnn(-c2ncnc3c2cnn3Cc2ccccc2)c1N	.	.	-3
COC(=O)C1=C(C)NC(C)=C(C(=O)OC)C1C1CC=CCC1 (configuration not stated)	123*	0	-15
C[C@@H]1CCCCO[C@@H](CN(C)S(=O)(=O)c2ccc(F)cc2)[C@@H](C)CN([C@H](C)CO)C(=O)c2cc(NS(C)(=O)=O)ccc2O1	-18	-2	.
CC1CCCC(C)N1C(=O)Cn1cc(C#N)c2ccccc21 (configuration not stated)	.	.	36
Cc1cc(C)n(-c2nc(-c3ccccc3)cs2)n1	.	-3	-5
O=C(O)CCCN1C(=O)/C(=C/c2ccc(-c3nc4ccccc4s3)o2)SC1=S	-10	-1	7
CCCNC(=O)N1[C@@H](CO)[C@@H](c2ccccc2)[C@@H]1CNC(C)=O	2	1	.
N#C/C(=C\c1c[nH]c2ccccc12)c1nnc2n1CCCCC2	.	0	0
COc1ccc(CN(C)C[C@H]2Oc3ccc(NS(=O)(=O)c4c(C)noc4C)cc3C(=O)N([C@H](C)CO)C[C@H]2C)cc1	.	0	.
O=C(Nc1ccc(F)cc1)Nc1ccc2c(c1)[C@H]1C[C@@H](CC(=O)N3CCCCC3)O[C@H](CO)[C@H]1O2	2	-1	.
O=C(CN1C(=O)CCC1=O)Nc1ccc2c3c(cccc13)CC2	92*	-7	-11
CN(C)/C=C(\C=O)c1ncc(C(F)(F)F)cc1Cl	.	.	905*
O=C(C[C@@H]1CC[C@H]2[C@@H](COC[C@H](O)CN2CC2CCOCC2)O1)N1CCOCC1	7	-2	.
CCCN(CCC)C(=O)c1ccccc1C(=O)N(CCC)CCC	6	4	-9
O=[N+]([O-])c1cccc(-c2cn3nc(-c4ccccc4)c(-c4ccccc4)nc3n2)c1	.	1	7
C[C@H]1CN([C@@H](C)CO)C(=O)c2cc(NC(=O)Nc3ccc4c(c3)OCO4)ccc2O[C@@H]1CN(C)C(=O)Nc1ccc(C(F)(F)F)cc1	91*	-1	.
SMILES	Statin myotox sup	Cneo AK release	SUMO Mot1 rescue
Clc1ccc(NCc2cccnc2)cc1	21	-4	20
CCCNC(=O)Nc1ccc2c(c1)C(=O)N(C)C[C@H](OC)[C@@H](C)CN(C(=O)CC)[C@@H](C)CO2	6	99*	.
C[C@@H]1CN([C@@H](C)CO)C(=O)Cc2cc(NC(=O)CCC(F)(F)F)ccc2O[C@@H]1CN(C)Cc1ccccc1	0	-2	.
C[C@H](CO)N1C[C@H](C)[C@H](CN(C)Cc2cccnc2)Oc2ncc(C#CC3(O)CCCC3)cc2C1=O	3	98*	.
NC(=O)CCn1c(C(=O)c2ccc(Cl)cc2)c2ccccc2[n+]1[O-]	.	1	18
COc1ccccc1-c1ccc([C@H]2[C@H](C#N)N(C(=O)C3CC3)[C@H]2CO)cc1	-3	81*	.
O=C(O)c1cc(NN=Nc2ccc(Br)cc2)cc([N+](=O)[O-])c1	.	.	322*
C[C@@H]1CN([C@@H](C)CO)S(=O)(=O)c2ccc(C#Cc3cccc(F)c3)cc2O[C@@H]1CN(C)C(=O)NC1CCCCC1	19	.	.
